Sampled rows, rich in hits. Any-hit rate of the full collection: about 2.3%.
TRPC6 inh = inhibitors of mouse TRPC6 channel. B-score at 10 µM. HEK293-TRPC6, membrane potential dye, ACh-evoked depolarization; active compounds read low. 1.1% of 310,000 active;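 active = B-score under library mean minus 3 SD, initial fluorescence not abnormally high, positive integrated signal ratio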;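 note: B-score derived from integrated fluorescence ratio over the kinetic read; more negative B-score means stronger inhibition of depolarization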
Target sequence (Q61143 whole entry, looked up): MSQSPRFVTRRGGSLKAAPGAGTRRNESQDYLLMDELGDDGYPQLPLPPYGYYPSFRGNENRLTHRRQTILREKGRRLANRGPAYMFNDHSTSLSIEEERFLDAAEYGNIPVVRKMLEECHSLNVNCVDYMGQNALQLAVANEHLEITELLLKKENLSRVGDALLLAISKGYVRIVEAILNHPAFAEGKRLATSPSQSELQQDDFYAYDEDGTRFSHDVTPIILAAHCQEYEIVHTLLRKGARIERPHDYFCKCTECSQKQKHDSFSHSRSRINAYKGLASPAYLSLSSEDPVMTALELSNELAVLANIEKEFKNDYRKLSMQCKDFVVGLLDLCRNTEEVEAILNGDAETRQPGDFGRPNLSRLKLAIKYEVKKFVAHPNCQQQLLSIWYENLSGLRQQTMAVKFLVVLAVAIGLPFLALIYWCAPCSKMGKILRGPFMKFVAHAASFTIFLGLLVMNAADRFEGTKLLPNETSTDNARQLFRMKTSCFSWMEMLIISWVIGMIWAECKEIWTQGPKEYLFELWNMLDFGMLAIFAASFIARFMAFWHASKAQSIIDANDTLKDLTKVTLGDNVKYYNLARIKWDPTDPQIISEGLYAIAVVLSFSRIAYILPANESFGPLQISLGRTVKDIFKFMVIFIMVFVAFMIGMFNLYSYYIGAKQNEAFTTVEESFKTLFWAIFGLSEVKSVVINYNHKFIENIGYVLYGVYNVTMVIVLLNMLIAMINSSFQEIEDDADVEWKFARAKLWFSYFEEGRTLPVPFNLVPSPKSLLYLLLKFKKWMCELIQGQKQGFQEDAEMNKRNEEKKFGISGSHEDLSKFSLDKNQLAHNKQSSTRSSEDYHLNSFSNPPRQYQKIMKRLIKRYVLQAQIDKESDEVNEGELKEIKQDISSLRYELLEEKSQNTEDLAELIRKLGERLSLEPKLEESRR
TRPC4 block = blocks the mouse TRPC4 cation channel; B-score at 10 µM; 0.39% of 300,000 active; Q9QUQ5; HEK293 TRPC4beta/mu-opioid, DAMGO-evoked Fluo4 calcium flux; active compounds read low;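 active = B-score over 3 SD under the library average, no early fluorescence shift, positive overall ratio signal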
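Assay system: HEK293 cells with stable TRPC4beta plus mu-opioid receptor expression; Probe or stimulus: DAMGO in two steps, submaximal then maximal; Dosing: single-point compound dosing; Measured by: Fluo4 calcium-dye fluorescence, kinetic read; Read-out basis: B score from integrated Fluo4 fluorescence ratio.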
TRPC4 PAM = TRPC4 (mouse) allosteric potentiation | Q9QUQ5 | HEK293 TRPC4beta/mu-opioid, DAMGO EC20, Fluo-4 Ca2+ flux; active compounds read high | B-score at 10 µM | 0.42% of 310,000 active | AID 2227;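 active = B-score of calcium response area above 5 SD of library B-scores, with initial fluorescence ratio within 5 SD of library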
TRPC6 act = activates the mouse TRPC6 cation channel. B-score at 10 µM. HEK293-TRPC6 membrane potential dye fluorescence; active compounds read high. Q61143. 0.13% of 310,000 active. AID 2550;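 active = B-score of the integrated fluorescence ratio above library mean plus 3 SD, and starting fluorescence ratio within library mean plus 5 SD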;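 note: higher score means more depolarization so channel activation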
TRPC4 act = TRPC4 (mouse) channel activation; Q9QUQ5; HEK293 TRPC4beta/mu-opioid, Fluo4 calcium fluorescence; active compounds read high; B-score at 10 µM; 0.49% of 310,000 active; AID 2237;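 active = B-score above 5 SD of library B-scores, and initial fluorescence ratio not above library mean plus 5 SD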;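 note: positive B-score marks a calcium rise read as TRPC4 activation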
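system = HEK293 cells stably co-expressing mouse TRPC4beta and mu-opioid receptor | schedule = Fluo4 dye loading 45 min at room temperature, 110 s recording | measure = B-scored integrated calcium fluorescence ratio | signal = Fluo4 calcium-sensitive dye fluorescence, kinetic, 1 Hz baseline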
A number is an active result.

`Cc1ccc2oc(C(=O)NCC(c3ccco3)N(C)C)c(C)c2c1` (centres undefined) gave TRPC6 inh inactive, TRPC4 block -6, TRPC4 PAM inactive, TRPC6 act inactive and TRPC4 act inactive.
Screening O=c1cc(CN2CCN(c3ccccc3)CC2)nc2scc(-c3ccccc3)n12 returned TRPC6 inh inactive, TRPC4 block inactive, TRPC4 PAM inactive, TRPC6 act inactive and TRPC4 act inactive.
For COc1ccc(Cl)cc1C(=O)NCC(c1ccco1)N(C)C (centres undefined) the results were TRPC6 inh inactive, TRPC4 block inactive, TRPC4 PAM inactive, TRPC6 act inactive and TRPC4 act inactive.
N=c1n(CCN2CCCC2)c2ccccc2n1CC(O)c1ccco1 (centres undefined) was read as TRPC6 inh inactive, TRPC4 block inactive, TRPC4 PAM inactive, TRPC6 act inactive and TRPC4 act inactive.
COc1ccc(-n2cc(CNCc3cccnc3)c(-c3cccc(F)c3)n2)cc1 was read as TRPC6 inh inactive, TRPC4 block inactive, TRPC4 PAM inactive, TRPC6 act inactive and TRPC4 act 94.
Screening Cc1cccc(NC(=O)CNC(=O)CN2C(=O)NC3(CCCCC3C)C2=O)c1C (centres undefined) returned TRPC6 inh inactive, TRPC4 block inactive, TRPC4 PAM 17, TRPC6 act inactive and TRPC4 act inactive.
For Cc1ccc(C(=O)N/C(=C\c2cn(S(=O)(=O)N(C)C)c3ccccc23)C(=O)NCCCN2CCOCC2)cc1 the results were TRPC6 inh inactive, TRPC4 block inactive, TRPC4 PAM inactive, TRPC6 act inactive and TRPC4 act inactive.
For CCOC(=O)C1(Cc2cccc(F)c2)CCN(Cc2ccon2)CC1 the results were TRPC6 inh inactive, TRPC4 block inactive, TRPC4 PAM inactive, TRPC6 act inactive and TRPC4 act inactive.
`CC(C)c1ccc(C2C3CSCC=C3C(C#N)=C(N)C2(C#N)C#N)cc1` (centres undefined) gave TRPC6 inh inactive, TRPC4 block inactive, TRPC4 PAM 23, TRPC6 act inactive and TRPC4 act inactive.
Screening CC(Nc1c[nH]c(=O)[nH]c1=O)c1ccccc1 (centres undefined) returned TRPC6 inh inactive, TRPC4 block inactive, TRPC4 PAM inactive, TRPC6 act inactive and TRPC4 act inactive.
`OCC1(CC2CCCCO2)CCN(Cc2ccccc2-c2ccco2)CC1` (centres undefined) gave TRPC6 inh inactive, TRPC4 block inactive, TRPC4 PAM inactive, TRPC6 act inactive and TRPC4 act 75.
Screening COc1ccc2nc(SCC(=O)NC3(C#N)CCCCC3)[nH]c2c1 returned TRPC6 inh inactive, TRPC4 block inactive, TRPC4 PAM inactive, TRPC6 act inactive and TRPC4 act inactive.
OCc1ccnc2oc3ccccc3c12 was read as TRPC6 inh inactive, TRPC4 block inactive, TRPC4 PAM inactive, TRPC6 act inactive and TRPC4 act inactive.
For O=C(Nc1ccccc1)C1=C[C@H](C2CCCCC2)C[C@H](OCc2ccc(CO)cc2)O1 the results were TRPC6 inh inactive, TRPC4 block inactive, TRPC4 PAM 19, TRPC6 act inactive and TRPC4 act inactive.
CC(C)=CCN1CCN(Cc2cccc3nonc23)CC1CCO (centres undefined) was read as TRPC6 inh inactive, TRPC4 block -5, TRPC4 PAM inactive, TRPC6 act inactive and TRPC4 act inactive.
CCOC(=O)C(=NCCCN1CCOCC1)NNc1cccc(C(F)(F)F)c1 was read as TRPC6 inh inactive, TRPC4 block inactive, TRPC4 PAM inactive, TRPC6 act inactive and TRPC4 act inactive.
`Cc1ccc(N=Cc2c(O)[nH]c3ccccc23)c([N+](=O)[O-])c1` gave TRPC6 inh inactive, TRPC4 block inactive, TRPC4 PAM inactive, TRPC6 act inactive and TRPC4 act inactive.
For COCCNCc1nc2sc(C)c(-c3ccccc3)c2c(=O)[nH]1 the results were TRPC6 inh inactive, TRPC4 block inactive, TRPC4 PAM inactive, TRPC6 act inactive and TRPC4 act inactive.
`CCn1nc(C)c(CN2CCCC(CO)(Cc3cccc(Cl)c3)C2)c1C` (centres undefined) gave TRPC6 inh inactive, TRPC4 block -6, TRPC4 PAM inactive, TRPC6 act inactive and TRPC4 act inactive.
Screening Cc1cc(C)c2c(=O)n(CC(=O)Nc3cccc(Cl)c3C)sc2n1 returned TRPC6 inh inactive, TRPC4 block inactive, TRPC4 PAM 16, TRPC6 act inactive and TRPC4 act inactive.
Screening COC(=O)C(N)Cc1ccc(O)c(O)c1 (centres undefined) returned TRPC6 inh inactive, TRPC4 block inactive, TRPC4 PAM inactive, TRPC6 act inactive and TRPC4 act inactive.
Screening CCNC(=S)N(Cc1cc2cc(C)ccc2[nH]c1=O)C1CCCC1 returned TRPC6 inh inactive, TRPC4 block inactive, TRPC4 PAM 12, TRPC6 act inactive and TRPC4 act inactive.
`COc1ccc(CNCc2cn(-c3cccc(F)c3)nc2-c2ccc(C)o2)cc1` gave TRPC6 inh inactive, TRPC4 block inactive, TRPC4 PAM inactive, TRPC6 act inactive and TRPC4 act 103.
For O=C(c1sc2ccccc2c1Cl)N(Cc1ccco1)C1CCS(=O)(=O)C1 (centres undefined) the results were TRPC6 inh inactive, TRPC4 block inactive, TRPC4 PAM inactive, TRPC6 act inactive and TRPC4 act 59.
`CCOC(=O)c1c(C)[nH]c(C)c1S(=O)(=O)NCCN1CCN(c2ccccc2F)CC1` gave TRPC6 inh inactive, TRPC4 block inactive, TRPC4 PAM inactive, TRPC6 act inactive and TRPC4 act inactive.
Screening CCCCNCC1C(Oc2ccc(Cl)cc2)C(=O)N1c1ccccc1C (centres undefined) returned TRPC6 inh inactive, TRPC4 block -6, TRPC4 PAM inactive, TRPC6 act inactive and TRPC4 act inactive.
`Cc1csc2ncnc(N3CCN(C(=S)Nc4ccc(C(F)(F)F)cc4)CC3)c12` gave TRPC6 inh inactive, TRPC4 block inactive, TRPC4 PAM inactive, TRPC6 act inactive and TRPC4 act inactive.
CC(C)(C(N)=O)N1CCN(c2ncc(C(F)(F)F)cc2Cl)CC1 was read as TRPC6 inh inactive, TRPC4 block inactive, TRPC4 PAM inactive, TRPC6 act inactive and TRPC4 act 61.
CN(CCc1ccccn1)C(=O)Nc1ccc(Cl)cc1 was read as TRPC6 inh inactive, TRPC4 block inactive, TRPC4 PAM inactive, TRPC6 act inactive and TRPC4 act inactive.
Screening Cc1ccc(/C=N\NC(=O)C2COc3cc4ccccc4cc3O2)o1 (centres undefined) returned TRPC6 inh inactive, TRPC4 block inactive, TRPC4 PAM inactive, TRPC6 act inactive and TRPC4 act 112.
Screening CC(C)(C)c1ccc(Cn2nnc3c(=O)[nH]c(C4CCCN(C(=O)c5cccs5)C4)nc32)cc1 (centres undefined) returned TRPC6 inh inactive, TRPC4 block inactive, TRPC4 PAM inactive, TRPC6 act inactive and TRPC4 act inactive.

Source: PubChem
